These results are taken from paper PMC9184248 (Journal of Pesticide Science, 2022).

As a reminder, the EC50 is the midpoint of the concentration-response curve. A high value points to lower potency in that assay.

Common to all, as to test: two-electrode voltage clamp, Xenopus oocytes
Holding throughout (type): cell-based
On the technique in general: Two-electrode voltage clamp is typically applied to oocytes expressing channels or transporters.

Assay [1] concerns the target T1, LsRDLR (Laodelphax striatellus RDL GABA receptor) (Laodelphax striatellus, UniProt Q0ECT5, F128Y/Y91F).
T1 sequence (Q0ECT5 23-487 Y91F/F128Y): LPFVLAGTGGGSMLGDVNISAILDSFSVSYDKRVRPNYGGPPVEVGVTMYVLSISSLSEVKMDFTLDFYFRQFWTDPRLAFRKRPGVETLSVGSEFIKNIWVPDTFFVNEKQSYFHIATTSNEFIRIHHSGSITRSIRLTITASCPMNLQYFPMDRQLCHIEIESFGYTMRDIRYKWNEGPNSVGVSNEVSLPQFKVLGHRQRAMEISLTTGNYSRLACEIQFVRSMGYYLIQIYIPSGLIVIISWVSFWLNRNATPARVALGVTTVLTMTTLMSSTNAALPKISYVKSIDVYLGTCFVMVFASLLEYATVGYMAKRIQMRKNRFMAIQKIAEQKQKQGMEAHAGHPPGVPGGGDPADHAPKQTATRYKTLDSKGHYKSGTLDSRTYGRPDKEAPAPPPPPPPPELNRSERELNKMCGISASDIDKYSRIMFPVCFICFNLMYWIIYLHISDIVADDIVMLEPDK
In a few lines:
(§1)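 WT or site-directed mutant LsRDL cRNA (5 ng) injected into defolliculated Xenopus oocytes, which were then held 48 hr at 16°C in SOS (pH 7.6). Clamped at −80 mV, perfused with SOS at 18–20°C. GABA applied for 3 sec at 30–60 sec intervals. EC50 from a four-parameter variable-slope logistic fit; ≥6 oocytes from ≥2 frogs; mean±S.D.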

In assay [2] the target is T2, LsRDLR (Laodelphax striatellus RDL GABA receptor) (Laodelphax striatellus, UniProt Q0ECT5, F128Y/F95S).
T2 sequence (Q0ECT5 23-487 F95S/F128Y): T1 sequence (Q0ECT5 23-487 Y91F/F128Y)
In a few lines:
as §1

Assay [3] concerns the target T3, LsRDLR (Laodelphax striatellus RDL GABA receptor) (Laodelphax striatellus, UniProt Q0ECT5).
T3 sequence (Q0ECT5 23-487): T1 sequence (Q0ECT5 23-487 Y91F/F128Y)
In short, it runs like this: as §1

Assay [4] deals with T4, LsRDLR (Laodelphax striatellus RDL GABA receptor) (Laodelphax striatellus, UniProt Q0ECT5, F95S/Y91F).
T4 sequence (Q0ECT5 23-487 Y91F/F95S): T1 sequence (Q0ECT5 23-487 Y91F/F128Y)
In a few lines: as §1

Assay [5] deals with T5, LsRDLR (Laodelphax striatellus RDL GABA receptor) (Laodelphax striatellus, UniProt Q0ECT5, Y91F).
T5 sequence (Q0ECT5 23-487 Y91F): T1 sequence (Q0ECT5 23-487 Y91F/F128Y)
In short, it runs like this: as §1

Assay [6] deals with T6, LsRDLR (Laodelphax striatellus RDL GABA receptor) (Laodelphax striatellus, UniProt Q0ECT5, F95S).
T6 sequence (Q0ECT5 23-487 F95S): T1 sequence (Q0ECT5 23-487 Y91F/F128Y)
In short, it runs like this: as §1

Assay [7] has as its target T7, LsRDLR (Laodelphax striatellus RDL GABA receptor) (Laodelphax striatellus, UniProt Q0ECT5, F128Y/F95S/Y91F).
T7 sequence (Q0ECT5 23-487 Y91F/F95S/F128Y): T1 sequence (Q0ECT5 23-487 Y91F/F128Y)
In a few lines:
as §1

Assay [8] deals with T8, LsRDLR (Laodelphax striatellus RDL GABA receptor) (Laodelphax striatellus, UniProt Q0ECT5, F128Y).
T8 sequence (Q0ECT5 23-487 F128Y): T1 sequence (Q0ECT5 23-487 Y91F/F128Y)
In a few lines: as §1

Assay [9] has as its target T3, LsRDLR (Laodelphax striatellus RDL GABA receptor). Particulars: read-out: % of control GABA response remaining at 30 μM gabazine.

The structures appear in SMILES notation.

Regarding `NCCCC(=O)O` [GABA], the EC50 in assay [1] was 37.3 ± 11.8 µM; in [2], 25.6 ± 11.9 µM; in assay [3] it was 6.83 ± 3.74 µM; in [4], 63.2 ± 23.8 µM; in assay [5] it was 131 ± 45 µM; in assay [6], 4.08 ± 1.31 µM. Moreover, the figures for the EC50 in assay [7] and in [8] were 15.4 ± 3.7 µM and 43.7 ± 10.2 µM, respectively.
With `COc1ccc(-c2ccc(=N)n(CCCC(=O)O)n2)cc1` [gabazine, 2-(3-carboxypropyl)-6-(4-methoxyphenyl)-2,3-dihydropyridazin-3-iminium bromide], the remaining activity at 30 µM in assay [9] came out at 77.8 ± 8%.
